Compound activity (PubChem BioAssay)
FAS-TE inh: inhibitors of human fatty acid synthase thioesterase domain; P49327; recombinant FAS-TE, OMFH fluorogenic substrate, fluorescence endpoint; inhibition, % at 15 µM; 360,000 compounds, 0.67% hits;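 active = compounds whose normalised, plate-corrected inhibition of enzyme fluorescence in the single-dose primary screen is 50% or more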;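 note: 0% = DMSO with enzyme and 100% = substrate without enzyme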
GRIN3A LBD mod: modulators (binders) of human NR3A ligand-binding domain | NR3A LBD differential scanning fluorimetry, Tm shift; 0% = protein alone, 100% = glycine-bound protein | Tm shift relative to glycine control, % at 25 µM | 340,000 compounds, 2.5% hits;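 active = melting temperature shift of at least 10% of the positive control shift, at one fixed dose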
iPSC survival up: enhancers of human iPSC single-cell survival | AID 602274 | 360,000 compounds, 0.044% hits | hiPSC single-cell survival, ATPlite luminescence; 100% = ROCK inhibitor wells, 0% = DMSO | survival enhancement, % at 20 µM; in the data active = survival enhancement above about 18%;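 note: cells exposed to compounds for 16 hours before the ATP read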
SENP1 inh: inhibitors of human SENP1 SUMO protease catalytic domain. Q9P0U3. recombinant SENP1 catalytic domain, CyPet-SUMO1-YPet FRET cleavage. inhibition, % at 10 µM. 360,000 compounds, 0.21% hits. AID 624204;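 active = inhibition at least 30% at 10 µM, raw YFP signal under a set limit, fluorescence ratio 0.5 to 1.5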;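 note: 0% = enzyme with DMSO and 100% = no enzyme wells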
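Material – human SENP1 catalytic domain · Input – SENP1 enzyme, 20 pM final · Compound dosing – single concentration of 10 µM compound, 0.5% DMSO final · Timing – enzyme reaction for 50 min at room temperature, dark · Measured by – FRET fluorescence in CFP and YFP emission channels · Control set – no-enzyme wells low, DMSO-plus-enzyme wells high control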
Arrestin-AP2 inh: blocks beta-arrestin peptide binding to AP2 adaptin | inhibition, % at 10 µM | FITC-arrestin peptide / GST-AP2 beads, flow cytometry; AP2 beta2 appendage carries R879A mutation | 340,000 compounds, 0.31% hits;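 active = inhibition above a set limit, near 3 SD of compounds lacking own fluorescence, cut at about 54% in these data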;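 note: plate controls were DMSO wells for no effect and 5 µM unlabelled arrestin peptide for full effect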
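Assay system: GST-AP2 R879A bound to glutathione beads, E. coli-expressed; Medium: PBS with 0.05% Tween 20 and 0.1% BSA; Also added: fluorescein-tagged arrestin peptide at 50 nM final; Timing: 12 min plus 1 h, RT; Measured by: flow cytometry, FL1 (488/535 nm); Evaluation: percent drop in bead-associated FITC signal.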
H9c2 protect: myocardial damage modulation in H9c2 cells; protection from H2O2 cell death, % at 20 µM; H9c2 cardiomyocytes, H2O2 injury protection, ATPLite, 2 h; 360,000 compounds, 0.63% hits;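 active = compounds giving at least 50% protection of heart cells from peroxide-induced death in the single-dose screen, raw or plate-pattern-corrected value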;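 note: 0% = DMSO wells with peroxide and 100% = DMSO wells without peroxide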
The depositor's hits bear a star; · = no result given. Hits are enriched below; roughly 4% of the tested compounds scored in any of these assays.

SMILES	FAS-TE inh	GRIN3A LBD mod	iPSC survival up	SENP1 inh	Arrestin-AP2 inh	H9c2 protect
CCc1ccc(OCC(=O)NC(NC(=S)Nc2ccc(Cl)cc2)C(Cl)(Cl)Cl)cc1 (stereo not drawn)	5	24*	-1	1	-2	-10
Cn1c(N)c(C(=O)COC(=O)c2cc(-c3ccccc3)nc3ccccc23)c(=O)n(Cc2ccccc2)c1=O	48	-1	1	-84	-9	-11
Cc1ccc(-c2nc3ccc(C)cn3c2CC2CCCCC2)cc1	19	·	0	-2	·	·
CC1=C(C(=O)N2CCOCC2)CC(CC(=O)NCCCCc2ccccc2)C(=O)N1Cc1ccc(C(C)(C)C)cc1 (stereo not drawn)	13	·	-1	-1	·	13
O=C(CSc1nc2cc(Cl)c(Cl)cc2[nH]1)c1ccc2c(c1)OCO2	21	17*	0	5	-13	-3
O=C(O)C1CCC1C(=O)Nc1nc(-c2ccc(Cl)s2)cs1 (stereo not drawn)	-3	1	-1	0	2	4
CCOC(=O)C1(C)CCCCCN1C(=O)c1ccc(N(C)C)cc1 (stereo not drawn)	-3	·	-1	1	·	0
Nc1ccc2c(c1)C(=O)c1ccccc1-2	1	-1	0	1	-7	1
Nc1nc2nonc2nc1N1CCCCC1	-10	15*	-2	-20	-2	5
O=C(O)c1ccc(N=C2c3ccccc3-c3ccccc32)cc1	1	2	1	4	-11	2
COc1ccc(Oc2ccc(N/C=C3/CCCC3=O)cc2)cc1	-5	17*	0	-23	-3	-8
Cc1ccc(S(=O)(=O)N2CCCC(C(=O)NCCc3ccc(Cl)cc3)C2)cc1 (stereo not drawn)	28	·	0	4	·	2
Cc1[nH]n(-c2ccccc2)c(=O)c1C=Nc1ccc2[nH]c(=O)[nH]c2c1	-8	33*	0	-2	10	55*
COCC(=O)N(C)C[C@H]1Oc2cc(C#Cc3cccnc3)ccc2S(=O)(=O)N([C@H](C)CO)C[C@H]1C	7	·	-1	0	·	-2
CC(=O)Nc1ccc(Nc2cc(C(C)C)nc3c(-c4ccccc4)c(C)nn23)cc1	37	17*	0	-2	24	-1
O=C(Oc1ccc2ccccc2c1)c1ccccc1	28	19*	2	0	-5	-9
CCOC(=O)c1ccccc1OCc1cc(/C=N/NC(=O)c2cccnc2)ccc1OC	2	-3	1	2	8	55*
C=C(C)C1CC=C(C)/C(=N/NC(=O)c2cccs2)C1 (stereo not drawn)	1	0	-2	-1	-7	-6
O=[N+]([O-])c1ccc(S(=O)(=O)Nc2cccc(-c3ccc(N4CCOCC4)nn3)c2)cc1	17	72*	0	1	-2	-12
CC(=O)Nc1ccc(S(=O)(=O)Nc2nc3ccccc3nc2N2CCc3ccccc3C2)cc1	5	16*	1	-34	0	6
CNc1nc(NCc2ccc(N(C)C)cc2)c2sccc2n1	-5	·	-1	1	·	-8
Cc1ccc(S(=O)(=O)Nc2ccc(Nc3nccn4c(-c5ccc6ccccc6c5)cnc34)cc2)cc1	15	·	-1	-33	·	-5
C[C@@H]1CN([C@@H](C)CO)C(=O)CCCn2nncc2CO[C@@H]1CN(C)C(=O)Nc1ccc(N2CCN(C)CC2)cc1	-10	·	3	-1	·	10
COC(=O)CN1C(=S)N(Cc2ccccc2)C(=O)C1CC(=O)Nc1ccc(Br)cc1 (stereo not drawn)	34	18*	-4	0	-3	3
Cc1nn2c(-c3ccccc3)c(-c3ccccc3)nc2[nH]c1=O	-4	20*	4	-20	16	3
SMILES	FAS-TE inh	GRIN3A LBD mod	iPSC survival up	SENP1 inh	Arrestin-AP2 inh	H9c2 protect
CC1=C(C(=O)N(C(C)C)C(C)C)CC(CC(=O)NCc2ccco2)C(=O)N1Cc1ccc(C(C)(C)C)cc1 (stereo not drawn)	9	·	-3	1	·	-4
O=C(Nc1ccc(F)cc1)Nc1ccc(S(=O)(=O)N2CCCC2)cc1	13	28*	1	1	13	-17
O=c1cc(COc2ncnc3c(Cl)cc(Cl)cc23)nc2sccn12	2	1	2	-1	0	55*
Cc1cccc(-[n+]2c(C)cc(C)c3c(=O)[nH]c(=O)[nH]c32)c1	-6	12*	1	-41	12	17
CC1(c2nc3ccccc3[nH]2)CCCC2=Nc3ccccc3CN21 (stereo not drawn)	-5	·	-1	-2	·	·
COc1ccccc1NC(=O)COC(=O)Cc1c[nH]c2ccccc12	4	-4	0	-21	15	-2
OCc1ccccc1-c1ccc2nncn2c1	-9	·	0	-2	·	1
Cc1ccc(-c2nn3c(C)nnc3c3ccccc23)cc1S(=O)(=O)NC(C)c1ccccc1 (stereo not drawn)	8	-4	0	2	14	91*
Cc1nn(Cc2ccc(C(=O)N3CCN(C(=O)c4ccco4)CC3)o2)c(C)c1[N+](=O)[O-]	6	3	0	2	23	54*
c1ccc2c(Cn3nnc4ccccc43)cccc2c1	8	11*	3	1	-8	-7
CC(C)(O)C#Cc1ccc(CNC[C@H]2O[C@@H](n3cnc(C(N)=O)n3)[C@H](O)[C@@H]2O)s1	-10	11*	4	-1	4	-1
NC(=O)c1ncc(C(F)(F)F)cc1Oc1cccc(C(F)(F)F)c1	-5	11*	0	1	-5	-5
Cc1cc(NC(=O)c2oc3ccccc3c2C)ccc1-n1cnnn1	18	23*	-1	1	-5	19
O=C(NCCN1CCC(n2c(=O)[nH]c3ccccc32)CC1)c1ccc(F)cc1F	-6	·	0	0	·	·
O=C(OCc1cn([C@H]2CN(C(=O)C3CCCCC3)[C@@H](c3ccc(Cl)cc3)C[C@@H]2O)nn1)c1ccccc1	14	·	-3	-1	·	-9
COc1ccncc1-c1ccccc1C1=CC(=O)CC(C)(C)C1=O	4	·	0	6	·	3
N#Cc1sc2nc(-c3cccs3)cc(-c3ccccc3)c2c1N	35	-4	-1	-18	3	-3
COc1ccccc1O	-6	0	3	-5	-3	-1
O=C(Cn1nnc(-c2ccccc2NC(=O)c2cccs2)n1)Nc1ccccc1	19	22*	-1	2	27	4
COc1ccc(-c2cc(C(=O)NNC3=NCCC3)c3c(C)nn(-c4ccccc4)c3n2)cc1	4	-5	0	2	-7	84*
O=C(O)c1ccc(CSc2nnnn2-c2ccc(F)cc2)cc1	-8	1	2	2	17	-2
C[C@H](CO)N1C[C@H](C)[C@@H](CN(C)C(=O)c2ccccc2)OCc2cnnn2CCCC1=O	-3	·	-2	-1	·	1
